An excerpt weighted towards active compounds, which were near 4.1% of everything screened.
SMARCA2 act: activators of SMARCA2 function; MG213 cells, MMTV-luciferase reporter, dexamethasone, overnight; activation, % at 9.1 µM; actives 1% (n = 370,000); AID 652017; in the data active = activation above about 7.8%
MPTP block: permeability transition pore inhibition | isolated mouse mitochondria, Ca2+ swelling absorbance, 30 min | inhibition, % at 10 µM | actives 1.4% (n = 360,000) | AID 602449;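 active = inhibition of 50% or more, scaled per plate between neutral and stimulator controls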
MC4R antag cAMP: antagonists of human melanocortin 4 receptor (MC4R); P32245; MC4R-expressing cells, MTII-stimulated cAMP, LANCE TR-FRET; inhibition, % at 6.5 µM; actives 0.48% (n = 360,000);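 active = inhibition above its plate's cutoff, the mean of tested wells on that plate plus 3 SD, cut at about 29% in these data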
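material = U2OS cells stably expressing human melanocortin 4 receptor (MC4R) | also added = Melanotan II challenge | dosing = single nominal compound dose of 6.5 µM | detection = TR-FRET with Eu-cAMP and labeled anti-cAMP, 671 nm | replication = singlicate | timing = compound 30 min, challenge 1 h, detection 1 h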
MC4R ag barr: human MC4R agonism via beta-arrestin; P32245; U2OS MC4R beta-arrestin complementation, luminescence; percent of melanotan II response, DMSO zero; activation, % at 8.9 µM; actives 0.98% (n = 360,000); AID 540308;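 active = activation above a per-plate cutoff, the mean activation of sample wells on that plate plus 3 SD, cut at about 8% in these data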
ATG4B inhibitor: blocks human ATG4B protease cleavage of LC3 substrate. Q9Y4P1. ATG4B cleavage of LC3-PLA2, NBD-HPC fluorescence, 1 h. inhibition, % at 8.33 µM. actives 0.51% (n = 340,000). AID 504462; in the data active = inhibition above about 40%
Target sequence (Q9Y4P1 whole entry, looked up): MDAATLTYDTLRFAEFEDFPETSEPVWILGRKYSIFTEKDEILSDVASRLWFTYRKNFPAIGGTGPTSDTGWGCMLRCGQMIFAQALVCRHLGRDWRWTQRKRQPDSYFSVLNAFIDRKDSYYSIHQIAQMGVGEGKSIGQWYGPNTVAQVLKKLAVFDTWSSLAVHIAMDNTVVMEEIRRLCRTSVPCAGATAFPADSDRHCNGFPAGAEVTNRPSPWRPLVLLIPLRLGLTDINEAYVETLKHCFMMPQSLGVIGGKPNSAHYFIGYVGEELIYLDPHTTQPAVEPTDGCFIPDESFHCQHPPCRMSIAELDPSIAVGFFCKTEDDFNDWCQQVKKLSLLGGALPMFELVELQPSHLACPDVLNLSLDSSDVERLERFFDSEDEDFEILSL
MPTP counter: Rhodamine 123 counter-screen of mitochondrial pore hits; shares compounds with MPTP block; inhibition, % at 10 µM; actives 78% (n = 5,000); AID 624504; isolated mitochondria, membrane potential, Rhodamine 123 fluorescence; in the data active = inhibition above about 22%
MPTP swell DR: dose response confirmation of mitochondrial permeability transition pore inhibitors; shares compounds with MPTP block; isolated mitochondria swelling, absorbance; IC50, µM; actives 58% (n = 780); AID 651561; in the data active = IC50 below about 20 µM
MPTP counter DR: counter-screen for mitochondrial permeability transition pore inhibitors, dose response. shares compounds with MPTP block. isolated mitochondria counterscreen, fluorescence read-out. IC50, µM. actives 49% (n = 780). AID 651564; in the data active = IC50 below about 80 µM
Numbers stand for hits.

What do the screens show for `Cc1onc(-c2ccc(Cl)cc2)c1-c1ccn(S(=O)(=O)c2ccccc2Cl)n1`?
SMARCA2 act: inactive

What do the screens show for `Cc1ccc(OCc2nnc(SCC(=O)c3ccc4ccccc4c3)n2-c2ccc(Cl)cc2)cc1`?
SMARCA2 act: inactive

How did COc1cccc(CN2CCC2(C)C(=O)Nc2cccc(Oc3ccccc3)c2)c1F (centres undefined) do in these assays?
SMARCA2 act: inactive; MPTP block: inactive; MC4R antag cAMP: inactive; MC4R ag barr: inactive

Results for C[C@H]1c2cccc(O)c2C(O)=C2C(=O)[C@]3(O)C(O)=C(C(N)=O)C(=O)[C@@H](N(C)C)C3[C@@H](O)C21 (some centres undefined) ?
SMARCA2 act: inactive; MPTP block: 86; MC4R antag cAMP: inactive; MC4R ag barr: inactive; ATG4B inhibitor: inactive; MPTP counter: inactive

How did CC(NC(=S)NC1CCCCC1)c1ccc(C(C)(C)C)cc1 (centres undefined) do in these assays?
SMARCA2 act: inactive; MPTP block: 53; MC4R antag cAMP: inactive; MC4R ag barr: inactive; ATG4B inhibitor: inactive; MPTP counter: 106

What do the screens show for `CCOC(=O)c1ccc(N2CCN(c3ccccc3F)CC2)c(NC(=O)Nc2cccc(OC)c2)c1`?
SMARCA2 act: inactive; MPTP block: 78.5; MC4R antag cAMP: inactive; MC4R ag barr: inactive; ATG4B inhibitor: inactive; MPTP counter: 83.8

Results for CCCC[C@@H]1C(=O)N2N=C(c3ccccc3)c3ccccc3[C@H]2N2N=C(c3ccccc3)c3ccccc3[C@@H]12 ?
SMARCA2 act: inactive

How did c1ccc(Nc2nc(NCc3ccco3)c3ccccc3n2)cc1 do in these assays?
SMARCA2 act: inactive; MPTP block: 76.2; MC4R antag cAMP: inactive; MC4R ag barr: inactive; ATG4B inhibitor: inactive; MPTP counter: 91.2

Results for Cc1cc(NC(=O)c2cc3cccc([N+](=O)[O-])c3[nH]2)ccc1F ?
SMARCA2 act: inactive; MPTP block: 82.7; MC4R antag cAMP: inactive; MC4R ag barr: inactive; ATG4B inhibitor: inactive; MPTP counter: 69.0

How did C#CCN1CC(N(C)CCOC(=O)c2ccc(F)cc2)CS1(=O)=O (centres undefined) do in these assays?
SMARCA2 act: inactive

How did Cc1cccc(NC(=S)NNC(=O)COc2ccc(Cl)cc2Cl)c1 do in these assays?
SMARCA2 act: inactive; MPTP block: 55.4; MC4R antag cAMP: inactive; MC4R ag barr: inactive; ATG4B inhibitor: inactive; MPTP counter: 51.7

What do the screens show for `CN1CC=C(c2ccccc2)N(c2ccc(Br)cc2)C1=O`?
SMARCA2 act: inactive

What do the screens show for `O=C(Nc1ccccc1)N1CCSc2cc(Cl)ccc21`?
SMARCA2 act: inactive; MPTP block: inactive; MC4R antag cAMP: inactive; MC4R ag barr: inactive; ATG4B inhibitor: inactive

What do the screens show for `O=C(CCN1CCc2ccccc2C(c2ccccc2)C1)c1ccc2c(c1)OCCO2` (centres undefined)?
SMARCA2 act: inactive; MPTP block: 83; MC4R antag cAMP: inactive; MC4R ag barr: inactive; ATG4B inhibitor: inactive; MPTP counter: inactive

How did Cc1cccc(C)c1NC(=S)Nc1ccc(Cl)c(Cl)c1 do in these assays?
SMARCA2 act: inactive; MPTP block: 97.8; MC4R antag cAMP: inactive; MC4R ag barr: inactive; ATG4B inhibitor: inactive; MPTP counter: 96.7

Results for CCN(CC)C(=O)c1ccc(S(=O)(=O)N2CCC(c3nc4ccccc4s3)CC2)cc1 ?
SMARCA2 act: inactive; MPTP block: 89; MC4R antag cAMP: inactive; MC4R ag barr: inactive; ATG4B inhibitor: inactive; MPTP counter: 94

How did CCOC(=O)c1cccc(NC(=O)/C=C/c2ccc([N+](=O)[O-])cc2)c1 do in these assays?
SMARCA2 act: inactive; MPTP block: 92; MC4R antag cAMP: inactive; MC4R ag barr: inactive; ATG4B inhibitor: inactive; MPTP counter: 78

Results for O=C(Nc1ccc(Cl)cc1)Nc1ccc2c(c1)N1CCN=C1S2 ?
SMARCA2 act: inactive; MPTP block: 92.8; MC4R antag cAMP: inactive; MC4R ag barr: inactive; ATG4B inhibitor: inactive; MPTP counter: 76.9

How did Clc1ccc(OCCCN2CCCCC2)c(Br)c1 do in these assays?
SMARCA2 act: inactive; MPTP block: 78; MC4R antag cAMP: inactive; MC4R ag barr: inactive; ATG4B inhibitor: inactive; MPTP counter: inactive; MPTP swell DR: inactive; MPTP counter DR: inactive

What do the screens show for `C=CCOC(=O)N[C@@H](c1cccc(OC)c1)[C@@H](C)/C=C/CC(=O)O`?
SMARCA2 act: inactive

What do the screens show for `O=C(COC(=O)C12CC3CC(CC(C3)C1)C2)Nc1nc2c(F)c(F)c(F)cc2s1`?
SMARCA2 act: inactive; MPTP block: 70; MC4R antag cAMP: inactive; MC4R ag barr: inactive; ATG4B inhibitor: inactive; MPTP counter: 40

Results for Cc1ccc(NC(=O)c2ccccc2O)cc1 ?
SMARCA2 act: inactive; MPTP block: inactive; MC4R antag cAMP: inactive; MC4R ag barr: inactive; ATG4B inhibitor: inactive

What do the screens show for `CCCCNC(=S)Nc1ccc(Oc2ccccc2)cc1`?
SMARCA2 act: inactive; MPTP block: 76.0; MC4R antag cAMP: inactive; MC4R ag barr: inactive; ATG4B inhibitor: inactive; MPTP counter: 91.4

What do the screens show for `CN(CC(=O)Nc1ccccc1Br)CC(=O)Nc1ccccc1-c1ccccc1`?
SMARCA2 act: inactive; MPTP block: inactive; MC4R antag cAMP: inactive; MC4R ag barr: inactive; ATG4B inhibitor: inactive

Results for Cc1ccc(CNc2nc(Cl)c(C#N)s2)cc1 ?
SMARCA2 act: inactive; MPTP block: 67.1; MC4R antag cAMP: inactive; MC4R ag barr: inactive; ATG4B inhibitor: inactive; MPTP counter: 76.6

Results for CCCNC(=S)Nc1ccc(Oc2ccccc2)cc1 ?
SMARCA2 act: inactive; MPTP block: 58.1; MC4R antag cAMP: inactive; MC4R ag barr: inactive; ATG4B inhibitor: inactive; MPTP counter: 64.5

Results for COc1ccc(C(=O)NCCCN2CCOCC2)cc1 ?
SMARCA2 act: inactive; MPTP block: inactive; MC4R antag cAMP: inactive; MC4R ag barr: inactive; ATG4B inhibitor: inactive

Results for N#CC1=C(N)SC(N)=C(C#N)C1Cc1ccccc1 ?
SMARCA2 act: inactive; MPTP block: 76.6; MC4R antag cAMP: inactive; MC4R ag barr: inactive; ATG4B inhibitor: inactive; MPTP counter: 72.9

How did COc1ccc(C(=O)OCC(=O)Nc2nc3c(F)c(F)c(F)cc3s2)cc1OC do in these assays?
SMARCA2 act: inactive; MPTP block: inactive; MC4R antag cAMP: inactive; MC4R ag barr: inactive; ATG4B inhibitor: inactive

How did CC(C)N1CC2(CC(c3ccccc3F)=NO2)CN1C(=O)c1ccc(C(C)(C)C)cc1 (centres undefined) do in these assays?
SMARCA2 act: inactive; MPTP block: inactive; MC4R antag cAMP: inactive; MC4R ag barr: inactive

Results for COC(=O)c1cc(Br)ccc1NC(=O)Nc1ccccc1 ?
SMARCA2 act: inactive; MPTP block: inactive; MC4R antag cAMP: inactive; MC4R ag barr: inactive; ATG4B inhibitor: inactive
